Data taken from PubChem BioAssay.
Activity calls are given as the source filed them.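 How the source made its calls, unless noted: active means viability loss from added drug above about 55%, and viability with drug at most 40%, in both replicates (limit read from the data, passing the limit was not always enough); inconclusive means both conditions met in only one replicate; inactive means neither replicate meets both conditions.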

How the values were obtained:
[1] = Her2 expression decrease, cell viability multiplex – SKBR3 breast tumor cells, AlphaScreen, ATP viability, primary screen (AID 461;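 active means Her2 level under about 52% in both replicate screens, with viability over 70% of control, limit read from the data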;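 on Her2 level: lower value means less Her2 protein in the cells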;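 on viability: percent of carrier control wells set as 100% viability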); conditions: SKBR3 Her2 protein level, 18-24 h, measured here: SKBR3 viability, ATP luminescence, at 10 µM
[2] = target: Receptor tyrosine-protein kinase erbB-2 (Homo sapiens) (UniProt P04626); experiment: as above; conditions: 18-24 h, at 10 µM, stronger effect = lower value
[3] = reduced viability of SK-BR-3 breast cancer cells – cell-based, 24 h, human, pilot screen (AID 572;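 active means viability at or below 10% of carrier control in both of two separate runs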;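 further: compound exposure lasted between 18 and 24 h rather than exactly 24 h; 100% = carrier-treated control wells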); conditions: SK-BR-3 viability, CellTiter-Glo luminescence, at 10 µM, stronger effect = lower value
[4] = HUVEC growth inhibition – cell-based, human, primary screen (AID 575;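 active means viability at or below 30% in both replicate assays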;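 further: 100% = median of untreated cell wells with 0.1% DMSO on each plate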); conditions: HUVEC proliferation, CellTiter-Glo luminescence, 72 h; at 10 µM; stronger effect = lower value
How it was run: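 Test system: primary human umbilical vein endothelial cells; medium: endothelial basal medium with 2% FBS plus growth supplements; dosing: 10 µM compound only; times: 72 h treatment at 37 °C; signal: CTG luminescence; read-out: % viability relative to median vehicle-well signal on each plate; control set: vehicle and MePR control wells; plate: 384-well, collagen-coated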

[5] = H69AR cell proliferation blockers – human, duplicate replicates, primary screen (AID 580;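 active means viability at or under a set limit in both replicates, limit being median viability minus 3 SD, cut at about 48% in these data, passing the limit was not always enough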;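 further: 100% = mean luminescence of untreated wells and 0% = no signal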); conditions: H69AR lung tumor cells viability, ATP luminescence, 72 h; at 10 µM; stronger effect = lower value
[6] = MRP1 drug-resistance reversers in H69AR cells – cell-based, doxorubicin co-treatment, pilot screen (AID 601); conditions: CellTiter-Glo, 72 h, at 10 µM; for differential viability (reversal): stronger effect = higher value
[7] = yeast transport mutant growth inhibition pilot in 384-well plates, post-Golgi transport modulator project (AID 636; in the data active means inhibition above about 31%); conditions: absorbance 615 nm, about 18 h, stronger effect = higher value
[8] = growth suppression of yeast trafficking mutant, preliminary HTS, modulators of trafficking downstream of Golgi apparatus project, 1536-format plate, OD 615 nm (AID 637; in the data active means inhibition above about 30%); conditions: yeast transport mutant growth, absorbance 615 nm, 18 h; stronger effect = higher value
[9] = H69AR cells + 2 uM doxorubicin, measured here: viability with 2 uM doxorubicin, stronger effect = lower value
[10] = H69AR cells, compound alone cytotoxicity

Sequence of Receptor tyrosine-protein kinase erbB-2 (Homo sapiens) (P04626 whole entry, looked up): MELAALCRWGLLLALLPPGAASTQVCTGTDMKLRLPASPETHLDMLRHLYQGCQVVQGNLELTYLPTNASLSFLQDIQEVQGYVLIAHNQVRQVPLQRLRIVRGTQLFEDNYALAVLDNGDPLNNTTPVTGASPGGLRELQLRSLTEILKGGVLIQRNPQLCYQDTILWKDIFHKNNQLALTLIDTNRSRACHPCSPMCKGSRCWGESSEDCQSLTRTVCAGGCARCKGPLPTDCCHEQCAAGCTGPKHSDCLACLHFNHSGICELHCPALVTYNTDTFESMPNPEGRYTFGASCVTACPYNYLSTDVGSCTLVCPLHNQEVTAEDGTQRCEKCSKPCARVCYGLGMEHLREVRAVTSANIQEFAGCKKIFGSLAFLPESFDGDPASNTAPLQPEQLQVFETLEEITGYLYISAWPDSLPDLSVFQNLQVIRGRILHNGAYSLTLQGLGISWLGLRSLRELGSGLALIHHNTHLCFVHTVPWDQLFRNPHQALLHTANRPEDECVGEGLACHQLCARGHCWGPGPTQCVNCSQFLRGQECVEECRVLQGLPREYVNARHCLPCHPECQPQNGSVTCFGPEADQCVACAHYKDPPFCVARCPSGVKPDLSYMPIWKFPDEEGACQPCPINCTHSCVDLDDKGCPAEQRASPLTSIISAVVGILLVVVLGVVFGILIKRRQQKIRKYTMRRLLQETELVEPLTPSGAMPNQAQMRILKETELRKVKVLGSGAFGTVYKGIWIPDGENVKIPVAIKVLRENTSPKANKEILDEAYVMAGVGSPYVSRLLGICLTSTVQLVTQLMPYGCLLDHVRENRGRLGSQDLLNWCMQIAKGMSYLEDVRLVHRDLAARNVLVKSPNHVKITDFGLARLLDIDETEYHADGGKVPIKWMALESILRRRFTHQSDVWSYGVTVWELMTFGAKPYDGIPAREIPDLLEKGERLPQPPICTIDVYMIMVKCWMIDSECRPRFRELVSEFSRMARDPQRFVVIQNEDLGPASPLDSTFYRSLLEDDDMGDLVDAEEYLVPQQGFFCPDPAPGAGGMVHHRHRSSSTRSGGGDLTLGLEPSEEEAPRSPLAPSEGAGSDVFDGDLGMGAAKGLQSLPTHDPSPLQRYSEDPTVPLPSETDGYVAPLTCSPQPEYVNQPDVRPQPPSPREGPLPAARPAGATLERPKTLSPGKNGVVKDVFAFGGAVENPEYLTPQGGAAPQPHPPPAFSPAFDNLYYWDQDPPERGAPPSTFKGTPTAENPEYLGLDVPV

Structure (SMILES)	viability [1] [%]	Her2 level [2]	viability [3]	viability [4]	viability [5]	differential viability (reversal) ([6]; H69AR cells + 2 uM doxorubicin)	viability [6, 9] [%]	viability [6, 10] [%]	inhibition [7]	inhibition [8]
O=C(c1ccco1)N1CCN(S(=O)(=O)c2ccc(Oc3ccccc3)cc2)CC1	82	102% (inactive)	82% (inactive)	78.6% (inactive)	90.6% (inactive)	-6.27% (inactive)	96.8	90.6	-1.35% (inactive)	5.74% (inactive)
CCOC(=O)c1c(-c2cccs2)csc1NC(=O)CCCC(=O)O	110	87% (inactive)	110% (inactive)	78.3% (inactive)	83.4% (inactive)	1.06% (inactive)	82.4	83.4	-5.79% (inactive)	-3.27% (inactive)
Cc1[nH]c(=O)[nH]c(=O)c1S(=O)(=O)N1CCN(c2cccc(Cl)c2)CC1	88	112% (inactive)	88% (inactive)	82.6% (inactive)	93.2% (inactive)	1.64% (inactive)	91.6	93.2	3.95% (inactive)	-9.35% (inactive)
Cc1nnc(SCC(=O)N(C(C)C)C(C)C)nc1C	75.5	88.5% (inactive)	75.5% (inactive)	95% (inactive)	103% (inactive)	10.3% (inactive)	93.2	103	-5.6% (inactive)	-1.31% (inactive)
CCOc1ccc(-c2nc(C#N)c(N3CCCCCC3)o2)cc1	138	82% (inactive)	138% (inactive)	79.5% (inactive)	94.7% (inactive)	-0.54% (inactive)	95.2	94.7	0.64% (inactive)	-0.17% (inactive)
CC(C)(C)c1ccccc1NC(=O)c1cccnc1	91.5	93.5% (inactive)	91.5% (inactive)	88.7% (inactive)	96.6% (inactive)	7.78% (inactive)	88.8	96.6	-4.67% (inactive)	0.32% (inactive)
CCOC(=O)Cc1csc(NC(=O)CN(C)S(=O)(=O)c2ccc3c(c2)CCC(=O)N3)n1	108	109% (inactive)	108% (inactive)	97.5% (inactive)	100% (inactive)	6.38% (inactive)	93.7	100	-4% (inactive)	0.82% (inactive)
Cc1nn(C(=O)c2cc3sccc3[nH]2)c(C)c1C	95	104% (inactive)	95% (inactive)	74.1% (inactive)	106% (inactive)	2.57% (inactive)	103	106	-4.47% (inactive)	-4.83% (inactive)
CCOC(=O)c1cc2cc(F)ccc2nc1C	103	112% (inactive)	103% (inactive)	120% (inactive)	108% (inactive)	20.9% (inactive)	87.1	108	-0.93% (inactive)	-5.9% (inactive)
CCOC(=O)N1CCN(c2c(NCC3CCN(Cc4cccc(C)c4)CC3)c(=O)c2=O)CC1	102	89.5% (inactive)	102% (inactive)	81.7% (inactive)	107% (inactive)	15% (inactive)	92.2	107	-2% (inactive)	2.95% (inactive)
O=C(O)c1cc(Cl)c(Cl)cc1C(=O)N1CCCC1	97.5	100% (inactive)	97.5% (inactive)	87.2% (inactive)	98.7% (inactive)	-2.26% (inactive)	101	98.7	-1.79% (inactive)	-1.17% (inactive)
Cc1ccsc1C1C2=C(CCCC2=O)Nc2ncnn21 (stereo not given)	86	100% (inactive)	86% (inactive)	98% (inactive)	92.6% (inactive)	-7.12% (inactive)	99.7	92.6	-1.32% (inactive)	-1.31% (inactive)
CCN1CCN(C(c2ccc(F)cc2)c2nnnn2Cc2cccs2)CC1 (stereo not given)	83	105% (inactive)	83% (inactive)	89.4% (inactive)	94.9% (inactive)	8.46% (inactive)	86.4	94.9	-1.15% (inactive)	-0.17% (inactive)
COc1ccc(OC)c(C2=NOC(C(=O)Nc3cccnc3)C2)c1 (stereo not given)	78.5	82% (inactive)	78.5% (inactive)	102% (inactive)	88.9% (inactive)	5.72% (inactive)	83.2	88.9	-1.97% (inactive)	1.09% (inactive)
O=C(OCC(=O)N1CCCCCC1)c1cccs1	99	95.5% (inactive)	99% (inactive)	103% (inactive)	106% (inactive)	9.71% (inactive)	96.7	106	-0.67% (inactive)	1.77% (inactive)
CCCn1c(NCc2ccc3c(c2)OCO3)nc2ccccc21	94	85% (inactive)	94% (inactive)	80.1% (inactive)	97.2% (inactive)	12.3% (inactive)	84.9	97.2	-5.6% (inactive)	-1.13% (inactive)
Cc1c(C(=O)OC(C)C)[nH]c2c1C(=O)CCC2	96.5	104% (inactive)	96.5% (inactive)	102% (inactive)	106% (inactive)	12.9% (inactive)	93	106	0.39% (inactive)	-6.29% (inactive)
CCOc1ncccc1C(=O)OCC(=O)Nc1ncc(C(F)(F)F)cc1Cl	99.5	95% (inactive)	99.5% (inactive)	97.2% (inactive)	93.8% (inactive)	-0.51% (inactive)	94.3	93.8	-1.58% (inactive)	7.9% (inactive)
Cc1nn(S(=O)(=O)N2CCCCC2)c(C)c1Br	95	130% (inactive)	95% (inactive)	96.2% (inactive)	102% (inactive)	5.13% (inactive)	97.1	102	-1.41% (inactive)	-6.17% (inactive)
CN(C(=O)c1cc2sccc2n1C)C1CCCCC1	91	106% (inactive)	91% (inactive)	87.7% (inactive)	100% (inactive)	14.7% (inactive)	85.7	100	-7.3% (inactive)	-2.13% (inactive)
CCn1c(=N)n(CC(O)c2ccco2)c2ccccc21 (stereo not given)	94.5	119% (inactive)	94.5% (inactive)	116% (inactive)	90.4% (inactive)	10.3% (inactive)	80.1	90.4	-4.49% (inactive)	4.67% (inactive)
COc1cccc(OCc2nc3ccccc3[nH]2)c1	86.5	110% (inactive)	86.5% (inactive)	101% (inactive)	95.8% (inactive)	7.5% (inactive)	88.3	95.8	-0.51% (inactive)	-5% (inactive)
CN(C)S(=O)(=O)c1ccc(C(=O)Nc2ccccc2C(=O)O)cc1	102	88.5% (inactive)	102% (inactive)	102% (inactive)	94.6% (inactive)	-1.06% (inactive)	95.7	94.6	-3.03% (inactive)	-3.17% (inactive)
COc1ccccc1CN1CC(C(=O)N2CCN(c3ccc(F)cc3)CC2)CC1=O (stereo not given)	92	86% (inactive)	92% (inactive)	98% (inactive)	88.8% (inactive)	-3.51% (inactive)	92.3	88.8	-2.24% (inactive)	11.5% (inactive)
Cc1cc(C)c2c(n1)nn1c(N3CCOCC3)cc(C)nc21	90	87.5% (inactive)	90% (inactive)	110% (inactive)	87.1% (inactive)	-6.34% (inactive)	93.4	87.1	-4.86% (inactive)	0.79% (inactive)
Cc1ccccc1CN1CCN(CC(=O)NCc2ccccc2)C1=O	113	117% (inactive)	113% (inactive)	97.9% (inactive)	89.9% (inactive)	6.96% (inactive)	83	89.9	-5.32% (inactive)	2.79% (inactive)
Cn1c(-c2cc(Br)ccc2O)n[nH]c1=S	89.5	110% (inactive)	89.5% (inactive)	87% (inactive)	92.9% (inactive)	3.24% (inactive)	89.7	92.9	4.03% (inactive)	-9.84% (inactive)
CC1CCN(C(=O)CSc2nc3ccccc3[nH]2)CC1	82	99.5% (inactive)	82% (inactive)	91.8% (inactive)	109% (inactive)	14.7% (inactive)	94.6	109	0.26% (inactive)	6% (inactive)
